Data taken from publication PMC7286531 (Organic & biomolecular chemistry, 2020).

Tests used:
[1] = Stability in aqueous buffer under air; format: physicochemical; settings: C188–9: within 4 hours
[2] = system: STAT3 phosphorylated on tyrosine 705 (pSTAT3); assay: G-CSF-induced intracellular STAT3 phosphorylation assay in AML cell lines; format: cell-based, human; settings: Kasumi-1 / Kasumi cells
How it was run: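 Kasumi-1 human AML cells (also other AML lines) were exposed to a concentration series of test compound and stimulated with G-CSF to induce STAT3 phosphorylation. Cells were then lysed, and STAT3 phosphorylated on Tyr705 was quantified with a fluorescent anti-pSTAT3 antibody. IC50 was taken from the concentration series; mean ±SD, n = 3.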

stability in aqueous buffer in air, result in words [1]: Significant decomposition
Structure (SMILES): COc1ccc(S(=O)(=O)Nc2cc(-c3c(O)ccc4ccccc34)c(O)c3ccccc23)cc1 [C188–9]
inhibition of G-CSF-induced STAT3 phosphorylation, result in words [2]: exceptionally resistant
